Test results: ChEMBL document CHEMBL1129612, “New low-density lipoprotein receptor upregulators acting via a novel mechanism” (J Med Chem, 1996)

What follows are compounds tested on HepG2 (assay: Compound was tested in vitro for up-regulation of low density lipoprotein (LDL) receptor in human hepatocytes (HepG2 cells) at a concentration 3 uM).
Type: functional
Summary of the method: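 HepG2 cells (passage ≤10, DMEM with FCS, 5% CO2, 37 °C) plated at 10 000 cells/well and grown 3 days to 80% confluence. Compound at 3 µM added in DMEM with 1% BSA for 24 h. Cell-surface LDL receptors measured by fluorescence immunoassay: MAC-C7 antibody, then alkaline phosphatase-conjugated anti-mouse IgG, substrate ATTAPHOS. Cell number read by propidium iodide. Five replicates, mean % increase.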

Row | Structure (SMILES) | Activity [%]
1 | Cc1ccc(NC(=O)CCC2CCCCC2)cc1NC(=O)c1ccc(CO)cc1 | 44
2 | COc1ccc(NC(=O)CCC2CCCCC2)cc1NC(=O)c1ccc(OC(C)=O)cc1 | -13
3 | CCCCCCCCC(=O)Nc1ccc(C)c(NC(=O)c2ccc(O)cc2)c1 | -10
4 | Cc1ccc(NC(=O)CCC2CCCCC2)cc1/C=C(\C#N)c1cccnc1 | 126
5 | CC(=O)Oc1ccc(C(=O)Nc2cc(NC(=O)CCC3CCCCC3)ccc2C)cc1 | 82
6 | Cc1ccc(NC(=O)CCC2CCCCC2)cc1NC(=O)c1ccccc1 | 50
7 | Cc1ccc(NC(=O)CCC2CCCCC2)cc1NC(=O)c1cc[n+]([O-])cc1 | 7
8 | Cc1ccc(NC(=O)CCN2CCCCC2)cc1NC(=O)c1ccc(O)cc1 | -2
9 | O=C(CCC1CCCCC1)Nc1ccc(F)c(NC(=O)c2ccc(O)cc2)c1 | 12
10 | Cc1ccc(NC(=O)CCC2CCCCC2)cc1NC(=O)c1ccc([N+](=O)[O-])cc1 | 11
11 | CC(=O)Oc1ccc(C(=O)Nc2cccc(NC(=O)CCC3CCCCC3)c2)cc1 | 6
12 | Cc1ccc(NC(=O)CCC2CCCCC2)cc1NCc1ccc(O)cc1 | -11
13 | Cc1ccc(C(=O)CCCC2CCCCC2)cc1NC(=O)c1cccnc1 | 111
14 | Cc1ccc(NC(=O)NCC2CCCCC2)cc1NC(=O)c1ccc(O)cc1 | 10
15 | Cc1ccc(NC(=O)CCC2CCCCC2)cc1NC(=O)c1cccnc1 | 83
16 | O=C(CCC1CCCCC1)Nc1ccc(Br)c(NC(=O)c2ccc(O)cc2)c1 | 6
17 | Cc1ccc2[nH]c(-c3cc(NC(=O)CCC4CCCCC4)ccc3C)nc2c1 | 91
18 | Cc1ccc(NC(=O)CCC2CCCCC2)cc1/C=C(\C#N)c1ccc2c(c1)OCO2 | 108
19 | COC(=O)c1ccc(C(=O)Nc2cc(NC(=O)CCC3CCCCC3)ccc2C)cc1 | 3
20 | Cc1ccc(C(=O)CCCC2CCCCC2)cc1NC(=O)c1ccc(O)cc1 | 10
21 | Cc1ccc(NC(=O)CCCC2CCCCC2)cc1NC(=O)c1ccc(O)cc1 | 32

Row | Structure (SMILES) | Activity [%]
22 | Cc1ccc(NC(=O)CCC2CCCCC2)cc1-c1nc2ccccc2[nH]1 | 45
23 | CC(=O)Oc1ccc(C(=O)Nc2cc(NC(=O)COC3CCCCC3)ccc2C)cc1 | 17
24 | Cc1ccc(NC(=O)CCC2CCCCC2)cc1NC(=O)C1CCCCC1 | 0
25 | Cc1ccc(NC(=O)CC2CCCCC2)cc1NC(=O)c1ccc(O)cc1 | 3
26 | Cc1ccc(C(=O)NCCC2CCCCC2)cc1NC(=O)c1ccc(O)cc1 | 75
27 | Cc1ccc(NC(=O)CCC2CCCCC2)cc1NC(=O)c1ccc2c(c1)OCO2 | 111
28 | Cc1ccc(NC(=O)CCC2CCCCC2)cc1NC(=O)c1ccc(N)cc1 | 58
29 | Cc1ccc(NC(=O)CCC2CCCCC2)cc1NC(=O)c1ccccc1O | 0
30 | O=C(CCC1CCCCC1)Nc1ccc(Cl)c(NC(=O)c2ccc(O)cc2)c1 | 8
31 | Cc1ccc(NC(=O)CCC2CCCCC2)cc1NC(=O)c1ccncc1 | -5
32 | O=C(CCC1CCCCC1)Nc1ccc(O)c(NC(=O)c2ccc(O)cc2)c1 | -3
33 | Cc1ccc(NC(=O)OCC2CCCCC2)cc1NC(=O)c1ccc(O)cc1 | 16
34 | Cc1ccc(NC(=O)CCC2CCCCC2)cc1/C=C(\C#N)c1ccc(O)cc1 | 21
35 | Cc1ccc(NC(=O)CCc2ccccc2)cc1NC(=O)c1ccc(O)cc1 | -20
36 | Cc1ccc(NC(=O)CCC2CCCCC2)cc1-c1nc2cc(O)ccc2[nH]1 | 134
37 | Cc1ccc(NC(=O)CCC2CCCC2)cc1NC(=O)c1ccc(O)cc1 | 25
38 | Cc1ccc(NC(=O)CCC2CCCCC2)cc1NC(=O)c1cccc(O)c1 | 59
39 | Cc1ccc(NC(=O)CCC2CCCCC2)cc1C(=O)Nc1ccc(O)cc1 | 60
40 | Cc1ccc(NC(=O)CCC2CCCCC2)cc1NC(=O)c1ccc(O)cc1 | 80
41 | CC[C@H](C)C(=O)O[C@H]1C[C@@H](C)C=C2C=C[C@H](C)[C@H](CC[C@@H]3C[C@@H](O)CC(=O)O3)[C@H]21 [LOVASTATIN] | 70
